≈ marks a conversion by molar mass, not a printed value. Where “and” joins values, the source holds several entries; their conditions need not be identical. Equal entries are not always repeated. Entries after “also recorded” stand apart in the source; their conditions may differ.
Tests used:
ERα [1] = target: T1, ERα (Homo sapiens, UniProt P03372); experiment: estrogen receptor α agonist assay; assay type: cell-based; settings: estrogen receptor agonism
T1 sequence (P03372 1-595): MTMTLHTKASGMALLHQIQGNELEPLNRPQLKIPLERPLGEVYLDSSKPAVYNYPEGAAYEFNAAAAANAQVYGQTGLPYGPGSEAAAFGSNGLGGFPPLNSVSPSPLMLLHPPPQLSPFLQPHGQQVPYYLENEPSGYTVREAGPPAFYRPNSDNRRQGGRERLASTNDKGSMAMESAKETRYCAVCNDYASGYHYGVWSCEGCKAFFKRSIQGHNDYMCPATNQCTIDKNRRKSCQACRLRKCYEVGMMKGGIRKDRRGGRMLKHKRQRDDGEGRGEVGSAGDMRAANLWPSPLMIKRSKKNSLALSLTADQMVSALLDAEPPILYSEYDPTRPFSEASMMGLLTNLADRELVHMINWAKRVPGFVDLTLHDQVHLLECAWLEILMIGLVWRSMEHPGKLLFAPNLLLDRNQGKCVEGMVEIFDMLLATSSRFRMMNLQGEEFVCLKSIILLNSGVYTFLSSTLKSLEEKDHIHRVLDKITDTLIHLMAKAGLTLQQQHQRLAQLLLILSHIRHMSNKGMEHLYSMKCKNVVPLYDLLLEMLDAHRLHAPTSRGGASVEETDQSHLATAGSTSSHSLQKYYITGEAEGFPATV

ERβ [2] = target: T2, ERβ (Homo sapiens, UniProt Q92731); experiment: estrogen receptor β agonist assay; assay type: cell-based
T2 sequence (Q92731 whole entry): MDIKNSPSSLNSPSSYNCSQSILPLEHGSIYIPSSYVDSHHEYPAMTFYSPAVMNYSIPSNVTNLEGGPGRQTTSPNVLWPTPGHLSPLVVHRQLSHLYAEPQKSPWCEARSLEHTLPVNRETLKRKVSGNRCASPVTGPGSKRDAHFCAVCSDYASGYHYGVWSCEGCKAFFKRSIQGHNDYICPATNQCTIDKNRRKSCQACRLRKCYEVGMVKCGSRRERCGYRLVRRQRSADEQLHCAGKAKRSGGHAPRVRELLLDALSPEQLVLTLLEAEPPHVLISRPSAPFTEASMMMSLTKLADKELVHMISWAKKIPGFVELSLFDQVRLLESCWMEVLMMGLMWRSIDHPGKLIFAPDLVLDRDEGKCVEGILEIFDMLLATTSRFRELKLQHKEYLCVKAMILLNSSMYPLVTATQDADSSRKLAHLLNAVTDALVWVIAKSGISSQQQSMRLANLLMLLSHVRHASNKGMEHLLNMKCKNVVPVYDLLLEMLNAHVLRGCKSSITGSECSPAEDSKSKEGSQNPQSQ

ERα [3] = target: T1, ERα; experiment: estrogen receptor α antagonist assay; assay type: cell-based; settings: concentrations up to 10 μM
cells (mitosis) = experiment: mitotic arrest in cells; assay type: cell-based
[4] = tested on: 12 human primary cell-based systems; experiment: BioMAP Diversity PLUS panel; settings: comparison with reference database of >4,000 agents
DYRK1A = DYRK1A (Homo sapiens, UniProt Q13627); experiment: Kd determination DYRK1A; assay type: binding
CLK1,2,4 = experiment: established model for inhibition of CLK1,2,4 in cells; assay type: cell-based
cdc-2-like kinase CLK4 = cdc-2-like kinase CLK4 (Homo sapiens, UniProt Q9HAZ1); experiment: Kd determination CLK4; assay type: binding
Sequence of cdc-2-like kinase CLK4 (Q9HAZ1 whole entry): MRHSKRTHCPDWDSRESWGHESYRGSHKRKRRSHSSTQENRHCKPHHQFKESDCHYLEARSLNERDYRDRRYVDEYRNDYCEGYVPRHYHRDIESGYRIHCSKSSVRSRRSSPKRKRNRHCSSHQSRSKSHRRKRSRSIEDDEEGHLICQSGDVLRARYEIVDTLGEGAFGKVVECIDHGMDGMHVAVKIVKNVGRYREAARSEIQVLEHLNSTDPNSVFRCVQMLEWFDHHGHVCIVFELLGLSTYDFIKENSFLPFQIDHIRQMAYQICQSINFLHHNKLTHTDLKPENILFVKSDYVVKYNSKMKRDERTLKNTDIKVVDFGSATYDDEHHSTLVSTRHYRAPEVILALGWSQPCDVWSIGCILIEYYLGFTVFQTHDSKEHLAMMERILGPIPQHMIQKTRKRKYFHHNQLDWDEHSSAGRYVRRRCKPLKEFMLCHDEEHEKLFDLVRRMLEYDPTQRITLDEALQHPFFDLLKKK

ERβ [5] = target: T2, ERβ; experiment: estrogen receptor β antagonist assay; assay type: cell-based; settings: concentrations up to 10 μM
[6] = tested on: AsPC-1 human tumor cell line (pancreatic cancer); experiment: growth inhibition assay, AsPC-1; assay type: cell-based; settings: ASPC1
Outline: (§1)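 Simple growth-inhibition assay in two human cancer lines, MDA-MB-231 (breast) and AsPC-1 (pancreatic), run without a particular target in mind. Cells exposed to a range of test compound concentrations, highest 40 μM. GI50 (μM) read.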

panel of 468 kinases = experiment: KINOMEscan panel of 468 kinases; assay type: binding; settings: kinases bound divided by distinct kinases tested
CLK1 = CLK1 (Homo sapiens, UniProt P49759); experiment: Kd determination CLK1; assay type: binding
Sequence of CLK1 (P49759 whole entry): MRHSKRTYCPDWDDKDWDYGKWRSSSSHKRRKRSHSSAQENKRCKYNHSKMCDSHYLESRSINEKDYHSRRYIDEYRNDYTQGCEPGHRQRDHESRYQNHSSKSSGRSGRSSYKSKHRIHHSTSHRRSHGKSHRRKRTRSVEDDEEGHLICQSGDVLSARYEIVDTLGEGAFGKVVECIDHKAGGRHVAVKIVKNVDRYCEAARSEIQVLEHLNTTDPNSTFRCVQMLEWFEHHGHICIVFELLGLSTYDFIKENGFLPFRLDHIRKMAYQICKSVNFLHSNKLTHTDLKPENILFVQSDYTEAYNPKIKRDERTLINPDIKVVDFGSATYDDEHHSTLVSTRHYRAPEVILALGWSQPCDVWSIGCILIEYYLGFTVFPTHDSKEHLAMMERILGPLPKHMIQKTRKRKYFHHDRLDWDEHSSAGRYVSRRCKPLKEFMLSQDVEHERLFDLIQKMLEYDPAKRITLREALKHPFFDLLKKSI

[7] = tested on: MDA-MB-231 human breast cancer cells; experiment: growth inhibition assay, MDA-MB-231; assay type: cell-based
Outline: as §1

CLK2 = CLK2 (Homo sapiens, UniProt P49760); experiment: Kd determination CLK2; assay type: binding
Sequence of CLK2 (P49760 whole entry): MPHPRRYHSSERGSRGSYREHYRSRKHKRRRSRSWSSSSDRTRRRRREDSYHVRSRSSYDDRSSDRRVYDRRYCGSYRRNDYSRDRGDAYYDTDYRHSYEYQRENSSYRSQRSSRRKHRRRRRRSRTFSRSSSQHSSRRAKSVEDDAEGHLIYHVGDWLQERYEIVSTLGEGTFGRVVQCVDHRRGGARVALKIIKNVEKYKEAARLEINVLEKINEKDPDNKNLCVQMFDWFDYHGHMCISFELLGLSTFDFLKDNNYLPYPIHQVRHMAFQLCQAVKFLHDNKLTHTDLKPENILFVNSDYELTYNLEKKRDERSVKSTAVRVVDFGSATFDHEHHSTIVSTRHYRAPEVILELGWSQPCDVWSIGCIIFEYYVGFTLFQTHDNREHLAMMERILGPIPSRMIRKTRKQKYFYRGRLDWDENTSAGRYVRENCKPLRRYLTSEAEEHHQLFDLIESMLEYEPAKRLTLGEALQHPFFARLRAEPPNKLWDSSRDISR

ERβ [8] = target: T2, ERβ; settings: ref HsiehRW; RajanSS; SharmaSK; GreeneGL Steroids, 2008, 73, 59–68; cited from earlier work

C[C@]12CCc3c(ccc4ccc(O)cc34)[C@@H]1C[C@@H](O)C2 [VII, estra-1,3,5(10),6,8-pentaene-2,16α-diol]
agonist potency order ERβ vs ERα (ERα [1]): potency for ERβ > ERα
EC50 (ERβ [2]): 0.021 µM
shift in selectivity favoring agonism of ERβ over ERα in comparison to 17-β-estradiol (ERβ [2]; ERβ vs ERα, relative to 17-β-estradiol): ~4 fold
antagonist activity at ERα (ERα [3]): not showing activity as an antagonist
mitotic arrest (cells (mitosis)): arrests cells in mitosis; also recorded: induces mitotic arrest in cells
BioMAP phenotypic profile similarity to reference agents [4]: favorable comparison to both 17-β estradiol (a dual ERα and ERβ agonist) as well as 2-methoxyestradiol; also recorded: correlation with several microtubule targeting agents (combretastatin A4, 2-methoxyestradiol and paclitaxel); also recorded: related to the clinically relevant microtubule-targeting agent paclitaxel; also recorded: phenotypically related to paclitaxel
Kd (DYRK1A): 2 µM
CLK inhibitory activity in cells (CLK1,2,4): no evidence of CLK inhibitory activity in cells
Kd (cdc-2-like kinase CLK4): 0.35 µM
antagonist activity at ERβ (ERβ [5]): not showing activity as an antagonist
GI50 [6]: ~0.5 µg/mL and 2 µM
S-score(35) (panel of 468 kinases): 0.03
Kd (CLK1): 1.4 µM
GI50 [7]: ~0.2 µg/mL (≈ 0.745 µM)
Kd (CLK2): 2 µM

C[C@]12CCc3c(ccc4cc(O)ccc34)[C@@H]1CC[C@@H]2O [17-β-dihydroequilenin]
shift in selectivity for agonism of ER-β (ERβ [8]): related shift in selectivity for agonism of ER-β
